Experiments:
TNK1 = molecular target: T1, TNK1 (Homo sapiens, UniProt Q13470); experiment: in vitro ATP-site competition binding assay, panel of 402 kinases; settings: 10 μM inhibitor
T1 sequence (Q13470 1-666): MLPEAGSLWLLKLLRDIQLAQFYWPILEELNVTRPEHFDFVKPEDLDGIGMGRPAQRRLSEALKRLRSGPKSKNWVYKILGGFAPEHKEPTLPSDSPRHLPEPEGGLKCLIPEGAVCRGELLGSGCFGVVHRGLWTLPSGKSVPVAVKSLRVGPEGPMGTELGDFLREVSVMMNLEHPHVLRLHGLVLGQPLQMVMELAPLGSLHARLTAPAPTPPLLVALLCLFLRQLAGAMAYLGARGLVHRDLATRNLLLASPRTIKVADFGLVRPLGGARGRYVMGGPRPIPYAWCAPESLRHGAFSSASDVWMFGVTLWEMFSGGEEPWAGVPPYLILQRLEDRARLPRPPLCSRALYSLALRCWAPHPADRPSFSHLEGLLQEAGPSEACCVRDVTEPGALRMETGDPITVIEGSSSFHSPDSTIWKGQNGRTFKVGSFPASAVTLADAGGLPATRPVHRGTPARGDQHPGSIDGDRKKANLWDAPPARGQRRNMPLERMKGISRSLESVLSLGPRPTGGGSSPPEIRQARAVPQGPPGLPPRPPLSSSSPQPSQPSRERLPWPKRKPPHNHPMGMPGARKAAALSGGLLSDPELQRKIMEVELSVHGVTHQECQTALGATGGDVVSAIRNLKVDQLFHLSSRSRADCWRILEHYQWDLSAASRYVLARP

PLK4 [1] = molecular target: T2, PLK4 (Homo sapiens, UniProt O00444); experiment: as above; settings: 10 μM inhibitor
T2 sequence (O00444 1-970): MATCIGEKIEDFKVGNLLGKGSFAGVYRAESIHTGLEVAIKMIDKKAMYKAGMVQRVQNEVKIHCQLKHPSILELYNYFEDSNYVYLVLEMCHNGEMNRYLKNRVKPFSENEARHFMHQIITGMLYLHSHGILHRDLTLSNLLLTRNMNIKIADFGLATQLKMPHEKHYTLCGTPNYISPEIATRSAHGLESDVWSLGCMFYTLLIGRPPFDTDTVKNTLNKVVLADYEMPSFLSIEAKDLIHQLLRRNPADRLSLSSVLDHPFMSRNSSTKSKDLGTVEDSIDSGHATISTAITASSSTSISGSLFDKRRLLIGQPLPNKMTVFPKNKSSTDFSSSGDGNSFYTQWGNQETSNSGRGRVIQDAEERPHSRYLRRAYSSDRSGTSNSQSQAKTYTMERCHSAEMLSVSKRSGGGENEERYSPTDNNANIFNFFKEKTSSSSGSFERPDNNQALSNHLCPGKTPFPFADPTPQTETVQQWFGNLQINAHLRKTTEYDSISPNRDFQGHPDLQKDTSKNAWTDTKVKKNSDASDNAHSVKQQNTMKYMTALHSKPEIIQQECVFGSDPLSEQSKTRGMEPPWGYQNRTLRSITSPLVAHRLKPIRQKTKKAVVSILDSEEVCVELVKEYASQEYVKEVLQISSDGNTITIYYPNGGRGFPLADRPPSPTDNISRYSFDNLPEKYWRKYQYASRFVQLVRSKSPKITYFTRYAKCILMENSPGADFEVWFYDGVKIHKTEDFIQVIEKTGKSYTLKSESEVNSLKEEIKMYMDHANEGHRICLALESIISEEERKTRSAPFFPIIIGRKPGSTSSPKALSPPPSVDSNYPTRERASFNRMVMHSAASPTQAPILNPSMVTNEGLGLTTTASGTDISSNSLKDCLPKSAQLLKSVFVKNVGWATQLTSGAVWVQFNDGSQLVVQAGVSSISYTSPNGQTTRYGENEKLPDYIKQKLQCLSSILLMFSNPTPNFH

BMK1 [2] = molecular target: T3, BMK1 (Homo sapiens, UniProt Q13164); experiment: as above; settings: 10 μM inhibitor
Target sequence in this assay (Q13164 whole entry, species assumed): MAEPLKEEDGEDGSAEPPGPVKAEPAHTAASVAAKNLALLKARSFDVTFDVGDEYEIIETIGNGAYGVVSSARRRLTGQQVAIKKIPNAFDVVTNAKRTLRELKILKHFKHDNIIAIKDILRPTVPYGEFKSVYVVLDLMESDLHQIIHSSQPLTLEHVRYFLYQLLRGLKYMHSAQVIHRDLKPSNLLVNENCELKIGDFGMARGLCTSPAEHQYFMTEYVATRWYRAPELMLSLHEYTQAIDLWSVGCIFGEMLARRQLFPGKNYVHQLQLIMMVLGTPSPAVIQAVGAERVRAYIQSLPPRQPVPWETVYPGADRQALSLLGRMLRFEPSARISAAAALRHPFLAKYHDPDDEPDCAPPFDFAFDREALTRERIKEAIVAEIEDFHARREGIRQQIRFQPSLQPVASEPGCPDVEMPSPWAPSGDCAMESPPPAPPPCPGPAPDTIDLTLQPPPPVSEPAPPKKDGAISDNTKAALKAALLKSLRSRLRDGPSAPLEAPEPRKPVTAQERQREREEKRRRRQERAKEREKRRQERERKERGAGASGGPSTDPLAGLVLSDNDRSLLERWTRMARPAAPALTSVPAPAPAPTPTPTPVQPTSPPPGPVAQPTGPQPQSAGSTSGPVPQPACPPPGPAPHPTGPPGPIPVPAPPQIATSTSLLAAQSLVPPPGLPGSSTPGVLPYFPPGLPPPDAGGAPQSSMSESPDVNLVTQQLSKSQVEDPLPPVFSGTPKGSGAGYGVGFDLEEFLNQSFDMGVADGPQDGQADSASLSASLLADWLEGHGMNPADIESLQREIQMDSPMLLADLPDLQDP

HeLa cells = experiment: HeLa cell proliferation, MTT assay; type: cell-based, human; settings: 5 μM, 48 hr, compared with Ad-BMK1(AEF)
ERK1/2 = experiment: EGF-induced ERK1/2 activation in HeLa cells; type: cell-based, human; settings: 1 μM compound for one hour, EGF 17 min
PLK4 [3] = molecular target: T2, PLK4; experiment: Inhibitory effect on PLK4 in vitro and in vivo
[4] = system: BMK1-dependent transactivating activity of MEF2C; experiment: Trans-reporter assay of BMK1-dependent MEF2C transactivating activity in HEK293; type: cell-based; settings: HEK293, 5 μM for 16 hr, luciferase
DCAMKL2 = molecular target: T4, DCAMKL2 (Homo sapiens, UniProt Q8N568); experiment: in vitro ATP-site competition binding assay, panel of 402 kinases; settings: 10 μM inhibitor
T4 sequence (Q8N568 1-766): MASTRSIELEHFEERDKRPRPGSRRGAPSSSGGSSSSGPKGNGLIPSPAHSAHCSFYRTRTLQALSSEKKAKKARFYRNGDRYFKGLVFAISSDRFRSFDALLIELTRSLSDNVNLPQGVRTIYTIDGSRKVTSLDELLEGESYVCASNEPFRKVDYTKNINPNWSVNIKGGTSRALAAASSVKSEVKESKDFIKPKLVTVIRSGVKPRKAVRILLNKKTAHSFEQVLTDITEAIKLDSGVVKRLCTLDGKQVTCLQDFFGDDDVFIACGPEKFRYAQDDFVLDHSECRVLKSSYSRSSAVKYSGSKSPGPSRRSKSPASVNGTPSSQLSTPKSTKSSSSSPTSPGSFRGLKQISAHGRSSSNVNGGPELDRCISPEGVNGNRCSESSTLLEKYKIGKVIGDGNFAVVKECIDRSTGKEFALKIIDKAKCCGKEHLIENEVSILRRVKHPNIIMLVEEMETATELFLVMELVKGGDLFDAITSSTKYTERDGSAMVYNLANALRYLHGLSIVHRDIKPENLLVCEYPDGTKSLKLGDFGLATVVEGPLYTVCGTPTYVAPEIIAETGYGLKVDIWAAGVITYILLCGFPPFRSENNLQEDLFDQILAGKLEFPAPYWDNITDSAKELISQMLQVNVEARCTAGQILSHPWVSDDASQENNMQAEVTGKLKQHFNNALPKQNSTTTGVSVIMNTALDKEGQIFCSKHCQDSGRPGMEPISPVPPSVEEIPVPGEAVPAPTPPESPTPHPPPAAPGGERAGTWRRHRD

[5] = system: basic fibroblast growth factor (bFGF) induced angiogenesis; experiment: bFGF-induced angiogenesis in Matrigel plugs; type: in vivo; settings: mice, Matrigel with 400 ng/mL bFGF, treated for 6 days
How it was run: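 Mice were implanted with Matrigel containing 400 ng/mL bFGF and treated with test compound or vehicle for 6 days, starting the next day. Plugs were harvested, sectioned and stained with Masson's trichrome (6 mice, 9 slices), and plug hemoglobin content was measured. Student's t test was used.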

BMK1 [6] = molecular target: T3, BMK1; experiment: EGF-induced BMK1 activation in HeLa cells; type: cell-based; settings: 1 μM compound for one hour, EGF 17 min
Target sequence in this assay (Q13164 whole entry): as the sequence (Q13164 whole entry, species assumed) above

CCOc1cc(N2CCC(O)CC2)ccc1Nc1ncc2c(n1)N(C)c1ccccc1C(=O)N2C [XMD8-92]
displacement by XMD8-92 (TNK1): greater than 90%
displacement by XMD8-92 (PLK4 [1]): greater than 90%
displacement by XMD8-92 (BMK1 [2]): greater than 90%
extent of inhibition of proliferation (HeLa cells): indistinguishable from that by dominant negative BMK1
Growth factor-induced activation of cellular ERK1/2 (ERK1/2): but not the structurally similar ERK1/2
inhibitory effect on PLK4 (PLK4 [3]): no significant inhibitory effect
BMK1-dependent transactivating activity of MEF2C [4]: dramatically reduced
displacement by XMD8-92 (DCAMKL2): greater than 90%
bFGF induced angiogenesis in Matrigel plugs [5]: significantly inhibits
Growth factor-induced activation of cellular BMK1 (BMK1 [6]): effectively blocked
